Compound activity: PubChem, several laboratories
Sampled rows, rich in hits. Any-hit rate of the full collection: about 9.6%.
PTEN del growth – growth suppressors of cells with PTEN tumor suppressor deletion; HCT116 PTEN-null viability, CellTiter-Glo, 60 h; active compounds read low; viability, % at 10 µM; hit rate 1.2% among 140,000; AID 827;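 active = viability at or below a set limit, 4 SD under the median of all tested compounds, cut at about 3.7% in these data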;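 note: PTEN knockout HCT116 line with beta catenin targeted HCT116 as companion control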
PMI act – phosphomannose isomerase (human) activation; hit rate 0.005% among 190,000; purified human PMI, coupled resazurin fluorescence, 20 min; active compounds read high; 1 = vehicle control, 0 substrate-free wells; activation factor at 20 µM; P34949;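 active = activation factor of 2 or more at 20 µM, relative to plate controls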
Target sequence (P34949 whole entry, looked up): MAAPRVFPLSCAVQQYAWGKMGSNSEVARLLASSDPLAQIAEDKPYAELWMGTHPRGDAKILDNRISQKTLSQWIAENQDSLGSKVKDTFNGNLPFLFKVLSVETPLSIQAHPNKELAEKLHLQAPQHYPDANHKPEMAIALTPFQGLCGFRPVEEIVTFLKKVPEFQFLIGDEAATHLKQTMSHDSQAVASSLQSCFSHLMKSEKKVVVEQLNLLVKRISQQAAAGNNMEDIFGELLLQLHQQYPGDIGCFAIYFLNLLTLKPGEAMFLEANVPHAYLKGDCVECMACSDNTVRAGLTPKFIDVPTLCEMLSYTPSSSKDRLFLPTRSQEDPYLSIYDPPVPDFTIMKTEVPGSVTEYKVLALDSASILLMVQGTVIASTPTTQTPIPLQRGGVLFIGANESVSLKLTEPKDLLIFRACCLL
HCT116 bCat-KO – beta-catenin-lacking colon tumor cell growth suppression; AID 818; HCT116 beta-catenin knockout viability, CellTiter-Glo, 60 h; active compounds read low; viability, % at 10 µM; hit rate 1.5% among 140,000;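 active = viability at or under a set limit, the compound median less 4 SD, cut at about 6% in these data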;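 note: 0% = Hyamine 1622 control at 20 µM and 100% = untreated cell control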
PMI act satM6P – increases human PMI activity with near-saturating mannose 6-phosphate; coupled PMI enzyme assay, resazurin fluorescence, 20 min; active compounds read high; 1 = untreated enzyme, 0 = substrate-free blank; activation factor at 20 µM; hit rate 0.34% among 190,000; AID 1216;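 active = activation factor of 2 or more at 20 µM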
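Technique: Diaphorase-driven resazurin-to-resorufin fluorescence, excitation 544, emission 590 nm | Assay system: Human PMI in coupled enzyme assay | Times: Enzyme reaction with compound 20 min at room temperature | Medium: HEPES-buffered pH 7.4 with magnesium and detergent | Reagent: Mannose-6-phosphate 1.0 mM (near-saturating) plus 0.22 mM NADP+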
L major viab – Leishmania major promastigote growth inhibition; inhibition, % at 10 µM; hit rate 9% among 200,000; Leishmania major promastigotes, resazurin fluorescence viability; AID 1063; in the data active = inhibition above about 50%;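 note: promastigotes grown with compound for 44 hours at 28 °C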
Numbers without * were called inactive; . = no result shown.

SMILES | PTEN del growth | PMI act | HCT116 bCat-KO | PMI act satM6P | L major viab
COc1ccc(NC(=S)Nc2ccc(C)c(S(=O)(=O)N3CCCCC3)c2)cc1 | 39 | 1 | 38 | 1 | 76*
Cc1ccc(-n2c(O)c(C=Nc3ccc4c(c3)OCO4)c3ccccc3c2=O)cc1C | 2.4* | 0.9 | 2.0* | 0.9 | 0
CN1CCc2c(c3ccccc3n2Cc2ccccc2)C1 | 63 | 1.2 | 67 | 1.1 | 100*
CC(C)(CO)NCC(O)COc1ccc2c(c1)CCC2 (stereo unspecified) | 95 | 1 | 92 | 1 | 7
N=c1c(-c2nc3ccccc3[nH]2)cc(C(=O)c2cccs2)nn1-c1ccccc1 | 54 | 1 | 47 | 1 | 100*
S=c1[nH]nc(-c2ccccn2)n1/N=C/c1cccc2ccccc12 | 108 | 0.7 | 97 | 1 | 50*
CCCCCC#CCC#CCC#CCC#CCCCC(=O)O | 92 | 1.1 | 93 | 1.1 | 84*
CCOc1ccccc1C(=O)N1CCN(C(c2ccccc2)c2ccccc2)CC1 | 69 | 0.9 | 72 | 0.9 | 95*
COc1ccc(NC(=O)c2cccc(S(=O)(=O)N3CCc4ccccc43)c2)cn1 | . | 1 | . | 0.9 | 94*
CN(CCn1ccnc1)Cc1cn(-c2ccccc2)nc1-c1ccc2c(c1)OCO2 | . | 0.9 | . | 0.9 | 94*
COc1ccc(C(=O)NC(=S)NCc2cccnc2)cc1OC | . | 0.9 | . | 0.9 | 1
CCSc1nnc(-c2ccc(Cl)cc2)c2ccccc12 | 47 | 0.9 | 45 | 0.9 | 3
COC(=O)c1ccc(NC(=O)NC2CCCCC2)cc1 | 96 | 1 | 95 | 1 | 52*
S=C(Nc1ccccc1)Nc1nc2ccccc2n1CCOc1ccccc1 | 1.2* | 1 | 1.6* | 1 | 51*
COc1cc(CNCCCN2CCOCC2)c(Br)cc1OCC(=O)Nc1ccccc1C | . | 0.9 | . | 0.9 | 57*
O=C(c1ccc(-c2ccc(Cl)cc2)o1)N1CCN(c2ccc([N+](=O)[O-])cc2Cl)CC1 | 21 | 0.9 | 15 | 0.9 | 31
CCOC(=O)Cn1nc(C)c(NC(=O)c2ccc([N+](=O)[O-])c(C)c2)c1C | . | 1 | . | 1 | 4
COc1cccc(NC(=S)N2CCn3cccc3C2c2cccnc2)c1 (stereo unspecified) | . | 0.9 | . | 0.7 | 88*
COc1cc(C2C(C#N)=C(N)OC3=C2C(=O)CC(C)(C)C3)ccc1OC(=O)N1CCOCC1 (stereo unspecified) | 106 | 0.9 | 100 | 0.9 | -5
CCOC(=O)c1c(N)n(C2CC(C)(C)NC(C)(C)C2)c2nc3ccccc3nc12 | 68 | 0.9 | 69 | 0.8 | 83*
CC(=O)NC1C(=O)N=C(SC(C)C(=O)Nc2cccc(Cl)c2)NC1=O (stereo unspecified) | . | 1 | . | 1.1 | 63*
Cc1cc(=O)[nH]c(N=N/C(=N/Nc2ccccc2C)c2ccccc2)n1 | 3.6* | 1.5 | 7 | 1.8 | 98*
Cc1cccc(N2CCN(c3ccc(N4C(=O)CCCC4=O)cc3[N+](=O)[O-])CC2C)c1 (stereo unspecified) | 97 | 0.9 | 101 | 0.9 | 50*
CCN(CC)S(=O)(=O)c1cccc(-c2n[nH]c(=S)n2Cc2ccccc2)c1 | . | 1 | . | 1 | 100*
CON(c1nc(N(C)C)nc(N(C)C)n1)S(=O)(=O)c1ccccc1Cl | 85 | 0.9 | 80 | 0.9 | 65*
SMILES | PTEN del growth | PMI act | HCT116 bCat-KO | PMI act satM6P | L major viab
N#CCCn1nc(-c2ccccc2)cc1Nc1ccccc1NC(=O)C(F)(F)F | 94 | 1 | 89 | 1 | 14
COc1ccc(OC)c(-c2cc(C3CCN(C(=O)OC(C)(C)C)CC3)[nH]n2)c1 | . | 0.9 | . | 0.9 | 13
O=C(O)c1ccc2c(=O)n3c(nc2c1)/C(=C/c1ccccc1C(F)(F)F)CCCC3 | 100 | 0.9 | 96 | 0.9 | -8
Cc1cc(NC(=S)Nc2ccc(C)c(Cl)c2)n[nH]1 | . | 0.5 | . | 0.6 | 28
Cc1cc(F)ccc1S(=O)(=O)Nc1ccccc1C(=O)Nc1ccccc1-c1nc2ccccc2[nH]1 | 4 | 0.9 | 3.7* | 0.9 | 42
O=c1c2c(-c3ccccc3)csc2ncn1/N=C/c1c2ccccc2cc2ccccc12 | 71 | 0.9 | 73 | 0.9 | 100*
Cc1c(-c2ccccc2)sc(N)c1C(=O)N1CCOCC1 | 92 | 0.8 | 90 | 0.8 | -1
O=C(c1cc2ccccc2o1)N1CCN(c2ccccc2Cl)CC1 | 100 | 0.9 | 99 | 0.9 | 30
CC(Cc1cccs1)NC(=O)Nc1cccc(Cl)c1 (stereo unspecified) | 67 | 1 | 64 | 1.1 | 68*
Cc1cc(C)cc(NC(=O)CC23CC4CC(C2)CC(n2nnc(C)n2)(C4)C3)c1 | 84 | 0.8 | 84 | 0.9 | 46
Cc1nc2c3cc(F)ccc3n(Cc3ccccc3F)c2s1 | 28 | 0.9 | 23 | 0.9 | -3
CCNC(=S)N/N=C/c1cn(Cc2ccc(F)cc2)c2ccccc12 | 102 | 0.8 | 96 | 0.9 | 16
CSc1ccc(CN2C(=O)NC3(CCCCCCC3)C2=O)cc1 | . | 0.9 | . | 0.9 | 20
COc1cc(C2C3=C(CCCC3=O)Nc3[nH]n(-c4ccccc4)c(=O)c32)ccc1OC(C)=O (stereo unspecified) | . | 1.6 | . | 2* | 1
O=C(C1CCCO1)N1CCN(C(=S)Nc2ccc(Cl)cc2)CC1 (stereo unspecified) | 90 | 0.8 | 96 | 1 | -7
Cc1ccc(S(=O)(=O)N2CCN(Cc3ccccc3C(F)(F)F)CC2)cc1 | 85 | 0.7 | 71 | 0.9 | 0
Cn1c(SCC(=O)NCc2ccco2)nnc1-c1c[nH]c2ccccc12 | 95 | 1 | 94 | 0.9 | -5
COc1ccccc1N1CCc2c(C)nc3c(OC)cccc3c21 | 28 | 0.9 | 26 | 0.8 | 89*
CC(=O)/C(N=Nc1ccc2c(c1)OCO2)=C(\C)O | 89 | 1.1 | 84 | 1.1 | 57*
Cc1onc(-c2ccccc2)c1C(=O)NC(=S)NNC(=O)c1ccc(O)cc1O | 16 | 1 | 14 | 1.2 | 92*
CCOC(=O)/C=C/C(=O)Nc1ccccc1-c1ccccc1NC(=O)/C=C/C(=O)OCC | 2.0* | 1 | 3.9* | 1.1 | 41
CCCN(CCC)CCCNC(=S)Nc1ccc2nc(N3CCN(C)CC3)cc(C)c2c1 | . | 1 | . | 0.9 | 65*
O=C(CSc1ncn[nH]1)Nc1ccccc1Sc1ccccc1 | 91 | 1 | 103 | 1 | 70*
COc1ccc(OCCOC(=O)c2nc3nccc(C)n3n2)cc1 | . | 1 | . | 1 | -7
COc1ccc(CC2(C)OC(c3ccncc3)=NN2C(C)=O)cc1 (stereo unspecified) | . | 1.1 | . | 1.1 | -1
